As a reminder, the MIC is the lowest concentration found to suppress growth. As a reminder, the IC50 is the concentration needed to halve the response being measured. In general, half-life refers to the time in which the quantity being followed falls by half. As usually defined, the chromatographic logD is lipophilicity estimated from chromatographic retention. Lower therefore signals a more hydrophilic compound. The term IC90 denotes the point of the concentration-response curve where the effect stands at 90%.

The values below come from ChEMBL document CHEMBL5252523, “Searching for New Leads for Tuberculosis: Design, Synthesis, and Biological Evaluation of Novel 2-Quinolin-4-yloxyacetamides” (J Med Chem, 2016).

The structures appear in SMILES notation. Values after ≈ are worked out from the molar mass of the structure shown.

For data set [1], the system named is Mycobacterium tuberculosis. The experiment in a line: Antimycobacterial activity against Mycobacterium tuberculosis H37Rv ATCC 25618 assessed as inhibition of microbial growth incubated for 6 days by resazurin based assay. The class given is functional. To be noted: H37Rv ATCC 25618, 144 h, time 6 day. A digest of the protocol:
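Ten two-fold dilutions made in neat DMSO, tested in Middlebrook 7H9 with the H37Rv inoculum. Controls: isoniazid from 4 μg/ml as positive control; rifampicin 1 μM as no-growth control. Plates sat sealed at 37 °C without shaking for 6 days.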
A general note: The colour change of resazurin is a common sign of viable cells or microbes.

The nature of data set [2]: Cytotoxicity against human HepG2 cells assessed as cell growth inhibition incubated for 48 hrs by CellTiter-Glo reagent based analysis. The class given is toxicity. A digest of the protocol:
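HepG2 cells kept in Eagle's MEM with 10% heat-inactivated FBS, 1% NEAA and penicillin/streptomycin, seeded at ~3000 cells/well onto pre-dispensed compound. Incubation was 48 h at 37 °C, 5% CO2. Plates were equilibrated to room temperature, CellTiter-Glo was added, and ATP luminescence was read after 10 min as the viability read-out.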
(In general: ATP-based viability assays read luminescence as a measure of living cells.)

The nature of data set [3]: Kinetic aqueous solubility of compound in phosphate buffer at pH 7.4 incubated for 1 hrs by CLND assay. To be noted: read-out: Kinetic_solubility. The class given is physicochemical.
The nature of data set [4]: Microsomal stability in mouse liver microsomes assessed as half life at 0.5 uM preincubated followed by NADPH addition and measured upto 30 mins by LC-MS/MS analysis. In kind it is ADME, Microsome. (Liver microsomes are vesicles of endoplasmic reticulum, rich in cytochrome P450 enzymes.)
Data set [5] can be described thus: Microsomal stability in human liver microsomes assessed as half life at 0.5 uM preincubated followed by NADPH addition and measured upto 30 mins by LC-MS/MS analysis. The class given is ADME, Microsome.
Data set [6] in a line: Chromatographic hydrophobicity index, log D of the compound in phosphate buffer at pH 7.4 by UV-HPLC analysis. In kind it is physicochemical.
Data set [7] can be described thus: Stability of compound in CD1 mouse blood assessed as half life at 0.5 uM incubated upto 240 mins by LC-MS/MS analysis. The class given is ADME, tissue-based. A digest of the protocol:
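Fresh CD1 mouse whole blood collected in EDTA tubes and spiked with compound. Three 300 μl aliquots were incubated at 37 °C. Supernatants were analysed by LC-MS/MS; analyte/internal standard ratios were normalised to time zero as % remaining, and half-life was taken from ln plots of % remaining.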

A short description of data set [8]: Stability of compound in CD1 mouse blood at 0.5 uM incubated upto 240 mins in presence of NaF pretreatment by LC-MS/MS analysis. The class given is ADME, tissue-based. To be noted: 4 h.
A short description of data set [9]: Artificial membrane permeability of the compound incubated for 3 hrs by HPLC analysis. The class given is ADME. To be noted: PAMPA, read-out: permeability.
For data set [10], the system named is Mycobacterium tuberculosis. Put plainly: Antimycobacterial activity against Mycobacterium tuberculosis H37Rv ATCC 25618 expressing pATB45luc infected in PMA-stimulated human THP-1 cells assessed as inhibition of intracellular bacterial growth incubated for 4 days by BrightGlo luciferase assay. The class given is functional, organism-based. To be noted: H37Rv ATCC 25618, THP-1, 96 h, time 4 day. A digest of the protocol: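 THP-1 cells grown in RPMI-1640 with 10% FBS, 1 mM pyruvate and 2 mM L-glutamine. Cells were PMA-differentiated (40 ng/ml) while infected with single-cell Mtb H37Rv-pATB45luc at MOI 1:1 for 4 h at 37 °C in a roller bottle, then washed four times. About 10000 cells/well were added onto pre-dispensed compound (max DMSO 0.5%) and incubated 4 days at 37 °C. Luciferase luminescence was read; IC50/IC90 came from nonlinear regression of dose-response curves.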

Data set [11] has as its target Voltage-gated inwardly rectifying potassium channel KCNH2 (Homo sapiens, UniProt Q12809). Put plainly: Inhibition of human ERG. In kind it is toxicity.

Chain of Voltage-gated inwardly rectifying potassium channel KCNH2 (Q12809 whole entry): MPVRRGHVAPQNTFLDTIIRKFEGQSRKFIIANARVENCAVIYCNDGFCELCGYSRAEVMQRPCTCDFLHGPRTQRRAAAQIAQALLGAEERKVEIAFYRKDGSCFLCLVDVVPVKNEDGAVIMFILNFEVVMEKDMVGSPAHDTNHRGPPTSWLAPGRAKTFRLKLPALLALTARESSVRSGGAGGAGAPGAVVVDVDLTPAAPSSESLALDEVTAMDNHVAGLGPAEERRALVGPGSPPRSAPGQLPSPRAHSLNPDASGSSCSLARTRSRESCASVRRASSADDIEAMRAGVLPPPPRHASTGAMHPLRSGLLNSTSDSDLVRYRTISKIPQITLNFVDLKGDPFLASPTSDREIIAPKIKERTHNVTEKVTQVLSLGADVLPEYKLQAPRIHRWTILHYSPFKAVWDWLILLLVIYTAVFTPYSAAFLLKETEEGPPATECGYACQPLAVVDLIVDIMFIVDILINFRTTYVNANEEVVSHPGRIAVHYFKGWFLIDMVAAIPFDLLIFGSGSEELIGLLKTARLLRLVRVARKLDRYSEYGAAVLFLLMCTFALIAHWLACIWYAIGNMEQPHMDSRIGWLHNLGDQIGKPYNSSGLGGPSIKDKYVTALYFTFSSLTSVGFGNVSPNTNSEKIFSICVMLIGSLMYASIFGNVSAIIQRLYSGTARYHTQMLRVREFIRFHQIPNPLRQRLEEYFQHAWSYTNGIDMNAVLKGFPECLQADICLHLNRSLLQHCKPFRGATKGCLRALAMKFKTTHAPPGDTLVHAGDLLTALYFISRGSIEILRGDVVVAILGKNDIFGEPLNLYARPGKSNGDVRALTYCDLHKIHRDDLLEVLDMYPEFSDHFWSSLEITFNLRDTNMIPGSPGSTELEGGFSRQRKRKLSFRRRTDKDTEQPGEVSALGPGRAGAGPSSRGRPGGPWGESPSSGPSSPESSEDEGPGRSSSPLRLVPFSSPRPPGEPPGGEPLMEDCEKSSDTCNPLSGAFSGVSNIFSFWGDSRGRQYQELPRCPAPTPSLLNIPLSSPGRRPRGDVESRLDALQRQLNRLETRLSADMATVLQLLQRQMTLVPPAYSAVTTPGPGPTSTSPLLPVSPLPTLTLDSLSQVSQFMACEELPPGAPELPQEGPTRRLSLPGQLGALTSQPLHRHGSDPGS

For the molecule `COc1ccc2nc(C)cc(OC(C)(C)C(=O)Nc3cc(C)cc(C)c3)c2c1`, in data set [1], the minimal inhibitory concentration (MIC) was over 250 µM. Further, the IC50 at 48 h in data set [2] is over 100 µM. The solubility kinetic at 1 h in data set [3] was found to be 20 µM (≈ 7.57 µg/mL). The half-life at 0.5 µM was under 5 min in [4], 19 min in [5] and 96 min in data set [7]. In addition, the chromatographic logD in data set [6] is 6.37. Besides, the Stability entry in [8] is recorded as “Stable”.

For `COc1ccc2nc(C)cc(OCc3nc4cc(C)ccc4o3)c2c1`, in [1], the MIC was 5.5 µM. For the same molecule, the half-maximal inhibitory concentration (IC50) at 48 h in [2] was over 100 µM. In data set [9], the Papp at 3 h was determined as 8.6 ×10⁻⁶ cm/s. The solubility kinetic at 1 h in [3] is 1 µM (≈ 0.334 µg/mL). In addition, the half-life at 0.5 µM in data set [4] was under 5 min; in [5], 15.7 min; in data set [7], over 240 min. In [6], this molecule showed a chromatographic logD of 6.12. Moreover, the IC90 in data set [10] came out at 5 µM. In data set [11], this molecule showed a half-maximal inhibitory concentration (IC50) of over 50.1 µM.

In the case of `COc1ccc2nc(C)cc(OCCNc3cc(C)cc(C)c3)c2c1`, the MIC in data set [1] came out at 32 µM. Also, the IC50 at 48 h in [2] came out at 31.6 µM. Further, the Papp at 3 h in [9] amounted to 19 ×10⁻⁶ cm/s. The solubility kinetic at 1 h in data set [3] was found to be 33 µM (≈ 11.1 µg/mL). Further, the half-life at 0.5 µM in data set [4] is under 5 min; in data set [5] it was over 30 min; in data set [7] it was over 120 min. This molecule showed a chromatographic logD in [6] of 6.93. Besides, the Stability entry in data set [8] is “Stable”.
